Data published in the RNAGym collection of RNA variant scans (doi:10.1126/science.aae0568).
Variants at the floor of the assay were thinned out.

B1: tRNA (parent)
chain: GUUCCGUUGGCGUAAUGGUAACGCGUCUCCCUCCUAAGGAGAAGACUGCGGGUUCGAGUCCCGUACGGAACG

Variants of: B1
Assay: yeast fitness relative to wild type (ratio to wild type); higher = fitter; tRNA-Arg(CCU), competitive growth, 37 C, YPD
How it was run: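 Variants of the tRNA-Arg(CCU) gene, chemically synthesised with a 3% per-site mutation rate at 69 sites, were placed at the native genomic locus in Saccharomyces cerevisiae. The pooled strains were competed in YPD at 37°C for 24 hours in six parallel replicates. Gene amplicons from the start population and from each end population were read by 100-nucleotide paired-end sequencing. Darwinian fitness relative to wild type came from changes in genotype frequencies; genotypes needed ≥ 100 starting reads, and estimates < 0.5 were set to 0.5.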

| Variant | yeast fitness |
| --- | --- |
| GUUACGUUGGCGUAACAGUAACGCGUCUCCCCCCUAAGGAGAAGACUGCGGGUUCGAGUCCCGUACGGAACG [C4A U16C G17A U32C] | ≤ 0.5 |
| GUUACGUUGGCGUAAUGGUAACGCGUCUCCCUCCCAAGGAGAACACUGCGGGUUCGAGUCCCGUACGGAACG [C4A U35C G44C] | ≤ 0.5 |
| GUUACGUUGGCGUAAUGGGAACGCGUCUCGCUCCUAAGGAGAAGACUGCGGGUUCGAGUCCCGUACGGAACG [C4A U19G C30G] | ≤ 0.5 |
| GUUACGUUGGCGUAAUGGUAACGCGACUCCCUCCUAAGGAGAAGACUGCGGGUUCGAGUCCCGUACGGAACG [C4A U26A] | 0.683 |
| GUUACGUUGGCGUAAUGGUAACGCGUCUCCCUCCUAAGGAGAAGACUCCGCGUUCGUGUCCCGUACGCAACG [C4A G48C G51C A57U G68C] | ≤ 0.5 |
| GUUACGUCGGCGUAAUGGUAACGCGUCUCCCUCCUAAGGAGAAGACUGCGCGUUCGAGUCCCGUACGGAACG [C4A U8C G51C] | ≤ 0.5 |
| GUUACGUUGGCGUAAUGCUAACGCGUCUCCCUGCUAAGGAGAAGACUGCGGGUUCGAGUCCCGUACGGAACG [C4A G18C C33G] | 0.591 |
| GUUGCGUUGGCGUGAUGGUAACGCGUUUCCCUCCUAAGGAGUAGACUGCGGGUUCGAGUCCCGUACGGAACG [C4G A14G C27U A42U] | ≤ 0.5 |
| GUUACGUUGGCGUAAUGGUAACGCGACUCCCUCCUAAGGAGAAGUCUGCGGGUUCGAGUCCCGUACGGAACG [C4A U26A A45U] | 0.656 |
| GUUACGAGGGCGUAAUGGUAACGCGUCUCCCUCCUAAGGAGAAGCCUGCGGGUUCGAGUCCCGUGGGGAACG [C4A U7A U8G A45C A65G C66G] | ≤ 0.5 |
| GUUACGUUGGCGUAAUGGAAACGCGUCUCCCUCCUAAGGUGAAGACUCCGGGUUCGAGUCCCGUACGGAACG [C4A U19A A40U G48C] | ≤ 0.5 |
| GUUACGUUGGCGUAAUCGUAACCCGUCUCCCUCCUAAGGAGAAGCCUGCGGGUCCGAGUCCCGUACGGAACG [C4A G17C G23C A45C U54C] | ≤ 0.5 |
| GUUACGUUGGCGUAAUGGGAACGCGUCUCCCUCCCAAGGAGAAGACUGCGGGCUCGAGUCCCGUACGGAACG [C4A U19G U35C U53C] | ≤ 0.5 |
| GUUACGUUGGCGUAAUGGGAACGCGUCUCCCUCCUAAGGAGAAGACUGCGGGUUCGAGUCCCGUACGGACCG [C4A U19G A70C] | 0.854 |
| GUUACGUUGGCGUAAUGGUAACGCGCGUCCCUGCUAUGGAAAAGACUGCGGGUUCGGGUCCGGUACGGAACG [C4A U26C C27G C33G A37U G41A A57G C62G] | ≤ 0.5 |
| GUUACGUUGGCGUAAUGCUAACGCGUCUCCCUUCUAAGGAGAAGACUGCGGGUUCGAGACCCGUACGGAACG [C4A G18C C33U U59A] | ≤ 0.5 |
| GUUACGUUGGCGUAAUGGUAACGCGUCUCCCUCCUAAGGAGAAGACUGCGGGUUCGAGUCCCGAACGGAACG [C4A U64A] | 0.815 |
| GUUACGAAGGCGUAAUGGUAACGCGUCUCCCUCCCAAGGAGAAGACUGCGGGUUCGAGUACCGUACGGAACG [C4A U7A U8A U35C C60A] | ≤ 0.5 |
| GUUACGUUGGCGUAAUGGUAACGCGUCUCCCUCCUAAGCAGAACACUGCGGCUUCGAGUCCCGUACGGAACG [C4A G39C G44C G52C] | 0.685 |

| Variant | yeast fitness |
| --- | --- |
| GUUACGUUGGCGUAAUGGUAACGCGUCUCCCGCCUAAGGAGAAGGCUGCGGGUUCGAGUCCCGUACGGUACG [C4A U32G A45G A69U] | ≤ 0.5 |
| GUUACGUUGGCGUAAUGGUAACGCGUCUCCCCCCUAAGGAGAAGAGUGCGGGUUCGAGUCCAGUACGGAACG [C4A U32C C46G C62A] | ≤ 0.5 |
| GUUACGUUGGCGAAAUGAUAACGCGUCUCCCUCCUAAGGAGAAGACUGCGGAUUGGAGUCCCGUACGGUACG [C4A U13A G18A G52A C55G A69U] | ≤ 0.5 |
| GUUGCGUUGGCGUCAUGGUAACGCGUCUCCCUCCUAAGGAGAAGACUGCCGGUUCCAGUCCCGUACGGAACG [C4G A14C G50C G56C] | ≤ 0.5 |
| GUUACGUCGGCGUAAUGGUAACGCGUCUCCCUCCUAAGGAGAAGACUGUGGGUUAGAGUCCCGUAUGGAACG [C4A U8C C49U C55A C66U] | ≤ 0.5 |
| GUUACGUUGGCGUAAUGGUAACGCGUCUCCCUCCUAAGGAGAACACUGCGAGUUCGACACCCGUACGGAACG [C4A G44C G51A G58C U59A] | ≤ 0.5 |
| GUUACGUUGGCGUAAUGGUAACGCGUCUCCCUCCUAAGGAGAAGACUGCGCGUUCGAGUCCCGUAUGGAACG [C4A G51C C66U] | ≤ 0.5 |
| GUUACGUUGGCGAAAUGGUAACGCGUCUCCCUCCUAAGGAGAAGACUGCGGGUUCGACUCCCGUACGGUACG [C4A U13A G58C A69U] | 0.655 |
| GUUACGUUGGCGUAAUGGUAACGCGUCUCCCUCCUAAGGAGAAGACUGCGGGUUCUAGUCCCGUACGGAACG [C4A G56U] | 0.786 |
| GUUACGUUGGCGUAAUGGUAACGCGACUCCCUCCUCAGGAGAAGACUGGGGGUUCGAGUCCCGUACGGAACG [C4A U26A A36C C49G] | 0.583 |
| GUUACGAAGGCGUAAUGGUAACGCGUCUCCCUCCUAAGGAGAAGACUGCGGGUUCGAGUACCGUACGGAACG [C4A U7A U8A C60A] | ≤ 0.5 |
| GUUACGUUGGCGUAAUGGUAACGCCUCUCCCUCCUAAGGAGAAGACUGCGGGUUCGAGUCACGUACGGAACG [C4A G25C C61A] | 0.694 |
| GUUACGUUGGCGUAAUGGAAACGCGUUUCCCUCCUAAGGAGAAGACUGCGGGUUCGAGUCCCGUACAGAACG [C4A U19A C27U G67A] | 0.573 |
| GUUACGUUGGCGUAAUGGUAACGCGUCUCCCUCCUAAGCACAAGACUGCGGGUUCCAGUCCCGUACGGAACG [C4A G39C G41C G56C] | ≤ 0.5 |
| GUUACGUUGGCGUAAUGGUAACGCGUCUCCCUCCUAAGGAGAAGACUGCGGGUUCGAGUCCCGUACUGAACG [C4A G67U] | 0.843 |
| GUUGCGUUGGCGUCAUGGUAACGCGUCUCCCUCCUAAGGAGAAGACUCCGGGUUCGAGUCCCGUACGGUGCG [C4G A14C G48C A69U A70G] | ≤ 0.5 |
| GUUACGUUGGCGUAACGGUAACGCGUCUCCCUCUUAAGGAGAAGACUGCGGGUUCGAGUCACGUACGGAACG [C4A U16C C34U C61A] | ≤ 0.5 |
| GUUACGUUGGCGUAAAGGUAACGCGUCUCGUUCCUAAGGAGAAGACUGCGGGUUCGAGUCCCGUACGGAACG [C4A U16A C30G C31U] | ≤ 0.5 |
